Laboratory results published in ChEMBL document CHEMBL1139268, “Camphor sulfonamide derivatives as novel, potent and selective CXCR3 antagonists” (Bioorg Med Chem Lett, 2009).

Tests used:
[1] = biological target: T1, C-X-C chemokine receptor type 3 (Homo sapiens, UniProt P49682); assay: Antagonist activity at human recombinant CXCR3 receptor expressed in CHO-K1 cells assessed as human IP10-induced calcium flux by FLIPR assay; format: functional, cell-based
T1 sequence (P49682 whole entry): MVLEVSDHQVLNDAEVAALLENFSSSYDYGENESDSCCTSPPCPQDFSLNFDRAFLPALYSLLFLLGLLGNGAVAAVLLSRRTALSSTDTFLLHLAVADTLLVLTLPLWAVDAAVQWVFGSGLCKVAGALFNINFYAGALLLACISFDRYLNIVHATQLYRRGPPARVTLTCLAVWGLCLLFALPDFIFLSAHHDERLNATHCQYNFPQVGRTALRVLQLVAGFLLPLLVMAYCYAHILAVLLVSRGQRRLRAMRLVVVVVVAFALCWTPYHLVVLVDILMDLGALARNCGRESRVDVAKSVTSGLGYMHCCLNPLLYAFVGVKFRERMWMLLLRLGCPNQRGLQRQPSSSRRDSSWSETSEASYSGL

[2] = biological target: T2, C-X-C chemokine receptor type 3 (Mus musculus, UniProt O88410); assay: Antagonist activity at mouse recombinant CXCR3 expressed in human U2OS cells; format: functional, cell-based
T2 sequence (O88410 whole entry): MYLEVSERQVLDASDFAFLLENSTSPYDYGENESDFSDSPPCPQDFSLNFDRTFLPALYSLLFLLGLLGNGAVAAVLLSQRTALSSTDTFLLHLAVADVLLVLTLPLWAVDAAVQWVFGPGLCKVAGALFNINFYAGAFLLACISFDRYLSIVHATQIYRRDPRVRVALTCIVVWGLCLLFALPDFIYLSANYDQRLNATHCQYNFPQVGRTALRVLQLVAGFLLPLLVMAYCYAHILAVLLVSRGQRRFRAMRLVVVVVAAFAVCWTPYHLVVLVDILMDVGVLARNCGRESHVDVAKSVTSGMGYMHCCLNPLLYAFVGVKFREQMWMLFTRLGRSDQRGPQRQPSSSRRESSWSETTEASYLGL
Summary of the method: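 Human U2OS cells were transiently transduced with a mixture of recombinant BacMam viruses, one expressing murine CXCR3 and one expressing chimeric G-protein Gqi5.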

| SMILES | IC50 [1] | IC50 [2] |
| --- | --- | --- |
| CC1(C)[C@@H]2CC[C@]1(CS(=O)(=O)N1CCN(c3ccc(C(F)(F)F)cn3)CC1)C(=O)C2 | 1580 nM | – |
| CC1(C)[C@@H]2CC[C@@]1(CS(=O)(=O)N1CCN(c3ccc(C(F)(F)F)cn3)CC1)C(O)C2 (some centres not stated) | 158 nM | – |
| CC1(O)C[C@H]2CC[C@]1(CS(=O)(=O)N1CCN(c3ccc(C(F)(F)F)cn3)CC1)C2(C)C (some centres not stated) | 200 nM | – |
| C[C@H]1CN(S(=O)(=O)C[C@]23CC[C@H](CC2O)C3(C)C)CCN1c1ncc(C(F)(F)F)cc1F (some centres not stated) | 50.1 nM | 158 nM |
| C[C@H]1CN(S(=O)(=O)C[C@]23CC[C@H](C[C@H]2O)C3(C)C)CCN1c1ncc(C(F)(F)F)cc1F | 63.1 nM | 1580 nM |
| CC1(C)[C@@H]2CC[C@@]1(CS(=O)(=O)N1CCN(c3cc(C(F)(F)F)ccn3)CC1)C(=O)C2 | 25100 nM | – |
| C[C@H]1CN(S(=O)(=O)C[C@]23CC[C@H](CC2=O)C3(C)C)CCN1c1ncc(C(F)(F)F)cn1 | 126 nM | 1000 nM |
| C[C@H]1CN(S(=O)(=O)C[C@]23CC[C@H](CC24OCCO4)C3(C)C)CCN1c1ncc(C(F)(F)F)cc1F | 39.8 nM | 1580 nM |
| CC1(C)[C@@H]2CC[C@@]1(CS(=O)(=O)N1CCN(c3nc4ccccc4s3)CC1)C(=O)C2 | > 12600 nM | – |
| CC1CN(S(=O)(=O)C[C@]23CC[C@H](CC2=O)C3(C)C)CCN1c1ccc(C(F)(F)F)cn1 (some centres not stated) | 316 nM | – |
| CC1CN(c2ccc(C(F)(F)F)cn2)CCN1S(=O)(=O)C[C@]12CC[C@H](CC1=O)C2(C)C (some centres not stated) | 631 nM | – |
| C[C@@H]1CN(c2ccc(C(F)(F)F)cn2)[C@@H](C)CN1S(=O)(=O)C[C@]12CC[C@H](CC1=O)C2(C)C | 6310 nM | – |
| C[C@H]1CN(S(=O)(=O)C[C@]23CC[C@H](CC2=O)C3(C)C)CCN1c1ccc(C(F)(F)F)cn1 | 158 nM | 2510 nM |
| CC1(C)[C@@H]2CC[C@@]1(CS(=O)(=O)N1CCN(c3cccc(C(F)(F)F)n3)CC1)C(=O)C2 | 25100 nM | – |
| CC1(C)[C@@H]2CC[C@@]1(CS(=O)(=O)N1CCN(c3ccccn3)CC1)C(=O)C2 | > 31600 nM | – |
| CC(=O)c1ccc(N2CCN(S(=O)(=O)C[C@]34CC[C@H](CC3=O)C4(C)C)CC2)nc1 | > 31600 nM | – |
| CC1(C)[C@@H]2CC[C@@]1(CS(=O)(=O)N1CCN(c3ccc(C(F)(F)F)cn3)C(CO)C1)C(=O)C2 (some centres not stated) | 398 nM | – |
| C[C@H]1CN(S(=O)(=O)C[C@]23CC[C@H](C[C@H]2O)C3(C)C)CCN1c1ccc(C(F)(F)F)cn1 | 316 nM | 631 nM |
| CC1(C)[C@@H]2CC[C@@]1(CS(=O)(=O)N1CCN(c3ccc(C(F)(F)F)cn3)CC1)C1(C2)OCCO1 | 200 nM | – |
| CC1(C)[C@@H]2CC[C@@]1(CS(=O)(=O)N1CCN(c3ncc(C(F)(F)F)cc3[N+](=O)[O-])CC1)C(=O)C2 | 3160 nM | – |
| CC1(C)[C@@H]2CC[C@@]1(CS(=O)(=O)N1CCN(c3ncc(C(F)(F)F)cc3F)CC1)C(=O)C2 | 158 nM | 794 nM |
| C[C@@H]1CN(S(=O)(=O)C[C@]23CC[C@H](CC2=O)C3(C)C)CCN1c1ncc(C(F)(F)F)cc1F | 501 nM | – |
| CC(C)C1CN(S(=O)(=O)C[C@]23CC[C@H](CC2=O)C3(C)C)CCN1c1ccc(C(F)(F)F)cn1 (some centres not stated) | > 31600 nM | – |
| CC1(C)[C@@H]2CC[C@@]1(CS(=O)(=O)N1CCN(c3ccc(C(F)(F)F)cn3)C(c3ccccc3)C1)C(=O)C2 (some centres not stated) | > 31600 nM | – |
| CCNC(=O)NC1C[C@H]2CC[C@]1(CS(=O)(=O)N1CCN(c3ccc(C(F)(F)F)cn3)CC1)C2(C)C (some centres not stated) | 794 nM | – |
| CC1(C)[C@@H]2CC[C@@]1(CS(=O)(=O)N1CCN(c3ncc(C(F)(F)F)cn3)CC1)C(=O)C2 | 316 nM | – |
| CC1(C)[C@@H]2CC[C@@]1(CS(=O)(=O)N1CCN(c3ncc(Br)cn3)CC1)C(=O)C2 | 631 nM | – |

| SMILES | IC50 [1] | IC50 [2] |
| --- | --- | --- |
| CC1(C)[C@@H]2CC[C@@]1(CS(=O)(=O)N1CCN(c3ccc(C#N)cn3)CC1)C(=O)C2 | > 31600 nM | – |
| CC1(C)[C@@H]2CC[C@@]1(CS(=O)(=O)N1CCCN(c3ccc(C(F)(F)F)cn3)CC1)C(=O)C2 | 6310 nM | – |
| CC1(C)[C@@H]2CC[C@@]1(CS(=O)(=O)NC1CCN(c3ccc(C(F)(F)F)cn3)CC1)C(=O)C2 | 15800 nM | – |
| CN(CCN(C)S(=O)(=O)C[C@]12CC[C@H](CC1=O)C2(C)C)c1ccc(C(F)(F)F)cn1 | > 31600 nM | – |
| CC1(C)[C@@H]2CC[C@@]1(CS(=O)(=O)N1CCN(c3ccc(C(F)(F)F)cc3F)CC1)C(=O)C2 | 2000 nM | – |
| Cc1ccc(N2CCN(S(=O)(=O)C[C@]34CC[C@H](CC3=O)C4(C)C)CC2)nc1 | > 31600 nM | – |
| CC1(C)[C@@H]2CC[C@@]1(CS(=O)(=O)N1CCN(c3nc(Cl)c(C(F)(F)F)cc3Cl)CC1)C(=O)C2 | 316 nM | – |
| CC1(C)[C@@H]2CC[C@@]1(CS(=O)(=O)N1CCN(c3ccc(C(F)(F)F)cc3)CC1)C(=O)C2 | > 31600 nM | – |
| C[C@H]1CN(S(=O)(=O)C[C@]23CC[C@H](CC2O)C3(C)C)CCN1c1ccc(C(F)(F)F)cn1 (some centres not stated) | 158 nM | 631 nM |
| C[C@H]1CN(S(=O)(=O)C[C@]23CC[C@H](C[C@@H]2O)C3(C)C)CCN1c1ccc(C(F)(F)F)cn1 | 31.6 nM | 200 nM |
| CC1(C)[C@@H]2CC[C@@]1(CS(=O)(=O)N1CCN(c3ccc(C(F)(F)F)cn3)CC1)C(NS(C)(=O)=O)C2 (some centres not stated) | 631 nM | – |
| CC1(C)[C@@H]2CC[C@@]1(CS(=O)(=O)N1CCN(c3ncc(C(F)(F)F)cc3Cl)CC1)C(=O)C2 | 398 nM | – |
| CC1(C)[C@@H]2CC[C@@]1(CS(=O)(=O)N1CCN(c3ccc(C(F)(F)F)c(Cl)n3)CC1)C(=O)C2 | 251 nM | – |
| CC1(C)[C@@H]2CC[C@@]1(CS(=O)(=O)N1CCN(c3ccc(C(F)(F)F)cn3)CC1)C(N)C2 (some centres not stated) | 794 nM | – |
| CC(=O)NC1C[C@H]2CC[C@]1(CS(=O)(=O)N1CCN(c3ccc(C(F)(F)F)cn3)CC1)C2(C)C (some centres not stated) | 2000 nM | – |
| CC1(C)[C@@H]2CC[C@@]1(CS(=O)(=O)N1CCN(c3ccc(Br)cn3)CC1)C(=O)C2 | 1580 nM | – |
| CC1(C)[C@@H]2CC[C@@]1(CS(=O)(=O)N1CCN(c3cc4ccccc4cn3)CC1)C(=O)C2 | 15800 nM | – |
| CCNC1C[C@H]2CC[C@]1(CS(=O)(=O)N1CCN(c3ccc(C(F)(F)F)cn3)CC1)C2(C)C (some centres not stated) | 7940 nM | – |
| CC1(C)[C@@H]2CC[C@@]1(CS(=O)(=O)N1CCN(c3ccc(C(F)(F)F)cn3)CC1)C(F)C2 (some centres not stated) | 794 nM | – |
| CC1(C)[C@@H]2CC[C@@]1(CS(=O)(=O)N1CCN(c3ncccc3C(F)(F)F)CC1)C(=O)C2 | > 31600 nM | – |
| C[C@@H]1CN(S(=O)(=O)C[C@]23CC[C@H](CC2=O)C3(C)C)CCN1c1ccc(C(F)(F)F)cn1 | 501 nM | – |
| CCC1CN(S(=O)(=O)C[C@]23CC[C@H](CC2=O)C3(C)C)CCN1c1ccc(C(F)(F)F)cn1 (some centres not stated) | 631 nM | – |
| CC1(C)[C@@H]2CC[C@@]1(CS(=O)(=O)N1CCN(c3ccc([N+](=O)[O-])cn3)CC1)C(=O)C2 | > 31600 nM | – |
| CC1(C)[C@@H]2CC[C@@]1(CS(=O)(=O)N1CCN(c3ccc(C(F)(F)F)nn3)CC1)C(=O)C2 | 5010 nM | – |
| CC1(C)[C@@H]2CC[C@@]1(CS(=O)(=O)N1C[C@@H]3C[C@H]1CN3c1ccc(C(F)(F)F)cn1)C(=O)C2 | > 31600 nM | – |
| CC1(C)[C@@H]2CC[C@@]1(CS(=O)(=O)N1CCC(Nc3ccc(C(F)(F)F)cn3)CC1)C(=O)C2 | 31600 nM | – |
